Measured values reported in ChEMBL document CHEMBL1156002, “Synthesis, Raman, FT-IR, NMR spectroscopic characterization, antimicrobial activity, cytotoxicity and DNA binding of new mixed aza-oxo-thia macrocyclic compounds” (2009).
Converted amounts (≈) assume the structure as drawn.

Assays:
Format in all cases: functional
A549 [1] = assay: Cytotoxicity against human A549 cells assessed as cell viability at 1 uM after 48 hrs by MTT assay; settings: A549, 48 h, read-out: Activity
Summary of the method: (§1)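 Cells were seeded at 3.10³–5.10³ per well in RPMI 1640 with 10% FBS, 4 mM L-glutamine and penicillin/streptomycin, then held 24 h at 37 °C under 5% CO₂. Ligands (DMSO, final 0.5% v/v) were added at 0.1–100 for 24 or 48 h. MTT was added for 4 h and dissolved in 50% DMF/5% SDS. A570 was read, and cytotoxicity was calculated as 100×(OD treated/OD untreated).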

A549 [2] = assay: Cytotoxicity against human A549 cells assessed as cell viability at 0.1 uM after 24 hrs by MTT assay; settings: A549, 24 h, read-out: Activity; summary of the method: as §1
Candida albicans = assay: Antifungal activity against Candida albicans ATCC 10231 after 72 hrs by agar disk diffusion assay
Summary of the method: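 Sterile 6 mm paper discs were loaded with ligand solution freshly prepared in DMSO and placed on inoculated agar. The inoculum came from broth cultures: bacteria in Nutrient Broth at 30 °C for 24 h, yeasts in Malt Extract Broth for 48 h. Plates were incubated at 35 °C for 24 h (bacteria) or 25 °C for 72 h (yeasts). A DMSO solvent control and a reference antibiotic disc were included on each plate.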

[3] = Cytotoxicity against human 23132/87 cells assessed as cell viability at 10 uM after 48 hrs by MTT assay; settings: 23132-87, 48 h, read-out: Activity; summary of the method: as §1
Proteus vulgaris [4] = assay: Antibacterial activity against Proteus vulgaris ATCC 8427 after 24 hrs by broth micro dilution method; settings: ATCC 8427, 24 h
A549 [5] = assay: Cytotoxicity against human A549 cells assessed as cell viability at 1 uM after 24 hrs by MTT assay; settings: A549, 24 h, read-out: Activity; summary of the method: as §1
[6] = Cytotoxicity against human 23132/87 cells assessed as cell viability at 10 uM after 24 hrs by MTT assay; settings: 23132-87, 24 h, read-out: Activity; summary of the method: as §1
Proteus vulgaris [7] = assay: Antibacterial activity against Proteus vulgaris ATCC 8427 after 24 hrs by agar disk diffusion assay
Summary of the method: (§2)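 Disk diffusion with sterile 6 mm discs loaded with DMSO solutions of the test agents and placed on inoculated agar. Bacteria were pre-grown in Nutrient Broth at 30 °C for 24 h, and plates were incubated at 35 °C for 24 h. Each plate carried a reference antibiotic disc matched to the organism, and a DMSO-only solvent control was run.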

[8] = Cytotoxicity against human 23132/87 cells assessed as cell viability at 1 uM after 48 hrs by MTT assay; settings: 23132-87, 48 h, read-out: Activity; summary of the method: as §1
[9] = Cytotoxicity against human 23132/87 cells assessed as cell viability at 0.1 uM after 24 hrs by MTT assay; settings: 23132-87, 24 h, read-out: Activity; summary of the method: as §1
Kluyveromyces marxianus = assay: Antifungal activity against Kluyveromyces fragilis NRRL 2415 after 24 hrs by broth micro dilution method; settings: NRRL 2415, 24 h
Summary of the method: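 Broth microdilution was run in cation-adjusted Mueller Hinton Broth. Compounds were dissolved in DMSO at 2 mg mL^-1 and serially diluted two-fold. Yeast precultures were grown in Malt Extract Broth for 48 h. The final inoculum was about 10⁶ cfu mL^-1, and plates were incubated at 37 °C for 24 h. The MIC was read from this series.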

Pseudomonas aeruginosa = assay: Antibacterial activity against Pseudomonas aeruginosa ATCC 27853 after 24 hrs by agar disk diffusion assay; summary of the method: as §2
[10] = tested on: Mycolicibacterium smegmatis; assay: Antibacterial activity against Mycobacterium smegmatis CCM 2067 after 24 hrs by agar disk diffusion assay; summary of the method: as §2
Escherichia coli = assay: Antibacterial activity against Escherichia coli ATCC 11230 after 24 hrs by broth micro dilution method; settings: ATCC 11230, 24 h
A549 [11] = assay: Cytotoxicity against human A549 cells assessed as cell viability at 10 uM after 48 hrs by MTT assay; settings: A549, 48 h, read-out: Activity; summary of the method: as §1
[12] = Cytotoxicity against human 23132/87 cells assessed as cell viability at 100 uM after 24 hrs by MTT assay; settings: 23132-87, 24 h, read-out: Activity; summary of the method: as §1

For `O=C1CSCC(=O)Nc2nc(nc(-c3ccccc3)n2)NC(=O)CSCC(=O)Nc2nc(nc(-c3ccccc3)n2)N1`, the viability at 1 µM (A549 [1]) was > 86%, the viability at 0.1 µM (A549 [2]) was > 86% and the “inhibition zone (IZ)” value (Candida albicans) was 16 mm. The viability at 10 µM [3] was > 86%, the MIC (Proteus vulgaris [4]) was 12.5 mg/L (≈ 20.7 µM) and the viability at 1 µM (A549 [5]) was > 86%. For the same molecule, the viability at 10 µM [6] was > 86%, the “inhibition zone (IZ)” value (Proteus vulgaris [7]) was 12 mm and the viability at 1 µM [8] was > 86%. For the same molecule, the viability at 0.1 µM [9] was > 86%, the MIC (Kluyveromyces marxianus) was 6.25 mg/L (≈ 10.4 µM) and the “inhibition zone (IZ)” value (Pseudomonas aeruginosa) was 9 mm. For the same molecule, the “inhibition zone (IZ)” value [10] was 10 mm, the MIC (Escherichia coli) was 25 mg/L (≈ 41.5 µM) and the viability at 10 µM (A549 [11]) was > 86%. The viability at 100 µM [12] was > 86%.
For `O=C1CCSSCCC(=O)Nc2nc(nc(-c3ccccc3)n2)NC(=O)CCSSCCC(=O)Nc2nc(nc(-c3ccccc3)n2)N1`, the viability at 1 µM (A549 [1]) was > 86%, the viability at 0.1 µM (A549 [2]) was > 86% and the “inhibition zone (IZ)” value (Candida albicans) was 19 mm. The viability at 10 µM [3] was > 86%, the MIC (Proteus vulgaris [4]) was 12.5 mg/L (≈ 17.3 µM) and the viability at 1 µM (A549 [5]) was > 86%. The viability at 10 µM [6] was > 86%, the “inhibition zone (IZ)” value (Proteus vulgaris [7]) was 13 mm and the viability at 1 µM [8] was > 86%. The viability at 0.1 µM [9] was > 86%, the MIC (Kluyveromyces marxianus) was 1.56 mg/L (≈ 2.16 µM) and the “inhibition zone (IZ)” value (Pseudomonas aeruginosa) was 11 mm. For the same molecule, the “inhibition zone (IZ)” value [10] was 11 mm, the MIC (Escherichia coli) was 25 mg/L (≈ 34.6 µM) and the viability at 10 µM (A549 [11]) was > 86%. The viability at 100 µM [12] was > 86%.
For `O=C1CCSCCC(=O)Nc2nc(nc(-c3ccccc3)n2)NC(=O)CCSCCC(=O)Nc2nc(nc(-c3ccccc3)n2)N1`, the viability at 1 µM (A549 [1]) was > 86%, the viability at 0.1 µM (A549 [2]) was > 86% and the “inhibition zone (IZ)” value (Candida albicans) was 19 mm. For the same molecule, the viability at 10 µM [3] was > 86%, the MIC (Proteus vulgaris [4]) was 25 mg/L (≈ 37.9 µM) and the viability at 1 µM (A549 [5]) was > 86%. The viability at 10 µM [6] was > 86%, the “inhibition zone (IZ)” value (Proteus vulgaris [7]) was 11 mm and the viability at 1 µM [8] was > 86%. For the same molecule, the viability at 0.1 µM [9] was > 86%, the MIC (Kluyveromyces marxianus) was 6.25 mg/L (≈ 9.49 µM) and the “inhibition zone (IZ)” value (Pseudomonas aeruginosa) was 11 mm. For the same molecule, the “inhibition zone (IZ)” value [10] was 9 mm, the MIC (Escherichia coli) was 25 mg/L (≈ 37.9 µM) and the viability at 10 µM (A549 [11]) was > 86%. The viability at 100 µM [12] was > 86%.
In the case of `O=C1CSSCC(=O)Nc2nc(nc(-c3ccccc3)n2)NC(=O)CSSCC(=O)Nc2nc(nc(-c3ccccc3)n2)N1`, the viability at 1 µM (A549 [1]) is reported as > 86%, the viability at 0.1 µM (A549 [2]) is reported as > 86% and the “inhibition zone (IZ)” value (Candida albicans) is reported as 19 mm. The viability at 10 µM [3] was > 86%, the MIC (Proteus vulgaris [4]) was 25 mg/L (≈ 37.5 µM) and the viability at 1 µM (A549 [5]) was > 86%. For the same molecule, the viability at 10 µM [6] was > 86%, the “inhibition zone (IZ)” value (Proteus vulgaris [7]) was 11 mm and the viability at 1 µM [8] was > 86%. The viability at 0.1 µM [9] was > 86%, the MIC (Kluyveromyces marxianus) was 1.56 mg/L (≈ 2.34 µM) and the “inhibition zone (IZ)” value (Pseudomonas aeruginosa) was 11 mm. The “inhibition zone (IZ)” value [10] was 10 mm, the MIC (Escherichia coli) was 25 mg/L (≈ 37.5 µM) and the viability at 10 µM (A549 [11]) was > 86%. For the same molecule, the viability at 100 µM [12] was > 86%.
